This is a sample that favours compounds with a hit; in the whole collection about 2% have one here.
FXN GAA850 act: increases GAA850 frataxin promoter reporter activity; HEK293 lucGAA850 FXN promoter luciferase reporter, 24 h; percent of 10 µM SAHA response; activation, % at 6 µM; hit rate 0.56% among 360,000; AID 540364;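 active = activation above the average of all compounds screened plus 3 SD, cutoff fixed separately per campaign, cut at about 7.5% in these data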
CXCR6 inh: inhibitors of human CXCR6 receptor; CHO-K1 PathHunter CXCR6 beta-arrestin, luminescence; inhibition, % at 20 µM; hit rate 0.36% among 360,000; in the data active = inhibition above about 34%, passing the limit was not always enough;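 also: antagonist mode with CXCL16 agonist at 10 nM final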
APJ agonist: activates the human apelin receptor APJ. activation, % at 20 µM. hit rate 0.11% among 330,000. P35414. CHO-K1 APJ PathHunter beta-arrestin, luminescence; 0% DMSO wells, 100% apelin. AID 2520;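 active = activation more than six SD over the plate average, tested at 20 µM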
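Material: engineered CHO-K1 APJ arrestin reporter cells; amount: 1000 CHO-K1 reporter cells seeded per well; incubation: compound stimulation 90 min at 25 °C, detection 60 min; signal: luminescent beta-gal fragment complementation, chemiluminescent substrate; read-out basis: APJ agonist activity; controls: DMSO-only wells as negative, 10 nM Apelin-13 as positive control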
CCR6 antagonist: blocks CCL20-driven beta-arrestin recruitment at human CCR6; CHO-K1 CCR6 PathHunter beta-arrestin, luminescence, CCL20-stimulated; inhibition, % at 20 µM; P51684; hit rate 0.49% among 340,000;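 active = compounds whose inhibition of the agonist-driven luminescence signal at 20 µM reaches about 50%, limit read from the data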;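 also: cells stimulated with CCL20 at 14 nM final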
EBI2 antag: blocks human EBI2 receptor beta-arrestin signaling. P32249. EBI2 beta-arrestin recruitment, luminescence, 7a,25-OHC stimulated. inhibition, % at 5 µM. hit rate 0.81% among 360,000. AID 651636; in the data active = inhibition above about 38%;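 also: enzyme fragment complementation signal reports receptor beta-arrestin coupling in cells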
Target sequence (P32249 whole entry, looked up, the tested form may be a part): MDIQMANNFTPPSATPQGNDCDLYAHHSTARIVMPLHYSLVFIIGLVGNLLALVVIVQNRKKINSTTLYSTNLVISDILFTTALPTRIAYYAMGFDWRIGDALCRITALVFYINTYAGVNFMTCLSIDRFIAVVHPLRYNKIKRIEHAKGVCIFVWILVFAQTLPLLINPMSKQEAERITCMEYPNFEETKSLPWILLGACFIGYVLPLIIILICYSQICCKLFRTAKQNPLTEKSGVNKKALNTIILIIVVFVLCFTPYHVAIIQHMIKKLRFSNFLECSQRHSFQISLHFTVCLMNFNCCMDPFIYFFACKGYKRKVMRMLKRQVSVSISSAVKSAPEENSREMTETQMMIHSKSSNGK
APJ antagonist: blocks the human apelin receptor APJ; P35414; CHO-K1 APJ beta-arrestin complementation, luminescence; inhibition, % at 20 µM; hit rate 0.32% among 330,000;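 active = inhibition above about 40% at 20 µM, limit read from the data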;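 also: cells challenged with 10 nM apelin-13 agonist together with compound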
APJ ag conf: confirmation of human APJ apelin receptor agonists | shares compounds with APJ agonist | activation, % at 20 µM | AID 2764 | hit rate 10% among 310 | CHO-K1 APJ PathHunter beta-arrestin, luminescence;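 active = activation above 40%, taking the highest of four retests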
Hits are given with their value; - = inactive; . = not tested or not shown.

SMILES	FXN GAA850 act	CXCR6 inh	APJ agonist	CCR6 antagonist	EBI2 antag	APJ antagonist	others
CC1=C(c2ccc(C)cc2)[N+](=O)C(C)(C)N1[O-]	-	-	10.3	-	-	-	APJ ag conf=-
CC(NC(=O)OCc1ccccc1)C(=O)NCC(=O)NC(Cc1ccc(OC(C)(C)C)cc1)C(=O)OC(C)(C)C (centres undefined)	-	-	19.3	-	-	-	APJ ag conf=-
COCCNC(=S)N(C)[C@H]1C[C@H]2c3cc(-c4ccccc4)ccc3CCN2C(=O)[C@H]1[C@H](C)O	-	-	.	.	-	.
Cc1ccc(C2=NOC(=O)/C2=C\c2ccccc2)cc1	-	-	-	-	-	-
Cc1ccc(O)c(C=Nc2cc(C)ccc2O)c1	-	-	-	-	-	-
CCCCC1=CC2=CC(=O)C(C)(OC(=O)CC)C(=O)C2=CN1c1ccccc1 (centres undefined)	-	-	74.6	-	-	-	APJ ag conf=-
C=CCn1c(SCCC)nc(O)cc1=O	-	-	34	-	-	-	APJ ag conf=-
O=C(Nc1ccc2c(c1)OCCO2)C(CCc1ccccc1)N1CCC(Cc2ccccc2)CC1 (centres undefined)	.	-	.	.	-	.
CN(C)S(=O)(=O)c1ccc(-c2csc(N/N=C/c3ccc(O)cc3)n2)cc1	-	-	15.5	-	-	-	APJ ag conf=-
O=C1NC[C@@H](c2ccccc2)OC(=O)[C@@H](Cc2ccc(F)cc2)CC/C=C/C[C@@H]1CC(=O)N(CCO)Cc1ccccc1	-	56	.	-	-	.
COc1cc(CNC(=O)OCC(C)C)cc(OC)c1OC	-	-	18.4	-	-	-	APJ ag conf=-
COc1ccccc1C(=O)Nc1nc(-c2ccc(S(=O)(=O)N3CCOCC3)cc2)cs1	-	-	45	-	-	-	APJ ag conf=-
N/C(=N\OS(=O)(=O)c1ccc2ccccc2c1)c1ccncc1	-	-	27.7	-	-	-	APJ ag conf=67.5
CSc1nnc(C(C)(C)C)c(=O)n1/N=C/c1ccccc1	-	-	-	-	-	-
Cc1ccc(C)c(N2CCN(C(=O)c3cc4ccccn4n3)CC2)c1	-	-	-	-	58	-
Oc1ccccc1C=NCCN1CCN(CCN=Cc2ccccc2O)C1c1ccccc1O (centres undefined)	-	-	.	-	-	.
CC1C(c2ccccc2)=Nn2c(=O)n(-c3ccccc3)c(=O)n21 (centres undefined)	-	-	.	.	-	.
CCOC(=O)N1CCN(C(=O)c2ccc(Cn3c(=S)[nH]c4cc5c(cc4c3=O)OCO5)cc2)CC1	-	-	23.4	-	-	-	APJ ag conf=-
Cc1cc(C)c2c(CN3CCCCCCC3)cc(=O)oc2c1	.	-	.	.	-	.
O=C1S/C(=C\c2ccc(O)c([N+](=O)[O-])c2)C(=O)N1c1ccccc1Cl	-	-	-	-	-	-
CCN(CC)CCCNC(=O)c1cc(Cl)c(NC(=O)C2=C(C)OCCS2)cc1OC	-	-	13	-	-	-	APJ ag conf=-
Cn1ncc2c(O/N=C(\N)c3ccc(C(C)(C)C)cc3)ncnc21	-	-	27.1	-	-	-	APJ ag conf=62.4
Cc1nnc(NC(=O)CSc2nnnn2Cc2ccccc2)s1	-	-	-	-	-	-
O=C(/C=C/c1ccc(OCCCF)cc1)Nc1ccnc(-c2ccncc2)n1	-	-	16	-	-	-	APJ ag conf=-
CN(CCOc1ccccc1)C(=O)C1CCN(C(=O)c2ccc(Cl)cc2)CC1	-	-	-	-	64	-
SMILES	FXN GAA850 act	CXCR6 inh	APJ agonist	CCR6 antagonist	EBI2 antag	APJ antagonist	others
C=CCn1c(-c2ccccc2OC)n[nH]c1=S	-	-	-	-	-	-
O=C(c1cccc(Cl)c1)N1CCN(Cc2ccc3c(c2)OCO3)CC1	-	-	-	-	-	-
COC1(C)CC2C(CC1OC(=O)c1cc([N+](=O)[O-])cc([N+](=O)[O-])c1)C2(C)C (centres undefined)	-	-	13.5	-	-	-	APJ ag conf=-
CCCc1nc2ccc(Br)cn2c1Cc1cccc(Cl)c1	.	-	.	.	-	.
CC(=O)NCCNC(=O)C1(C)Cc2c(-c3ccc(NC(C)=O)cc3)ccnc2O1 (centres undefined)	-	-	.	.	-	.
CCOC(=O)c1c(CN2CCNCC2)nc2ccc(Cl)cc2c1-c1ccccc1	-	-	.	-	-	.
Cc1cccc(C)c1NC(=O)c1csc(COCCO)n1	-	-	.	.	-	.
COc1ccc([C@H]2CC(=O)C[C@@H](CCn3cc(-c4ccccn4)nn3)O2)cc1	.	-	.	.	-	.
COc1ccc(NC(=O)/C(C#N)=C/c2ccc(Sc3nncn3C)c([N+](=O)[O-])c2)cc1	-	-	18.0	-	-	-	APJ ag conf=-
COc1ccc(-c2ccc(C(=O)Nc3cccc(NS(C)(=O)=O)c3)c3occc23)c(C)c1	-	-	.	.	-	.
COc1ccc(C(=O)NCc2ccccc2CN2CCCC2)cc1S(=O)(=O)N1CCOCC1	-	-	-	-	-	-
CSc1ccc(NC(=O)C2(C)CCN2C(=O)c2sccc2C)cc1 (centres undefined)	-	-	.	.	-	.
O=C(NC(=S)N1CCN(c2nc(-c3ccccc3)cs2)CC1)c1cncc(Br)c1	-	-	-	57.3	-	-
CCN(CC)C(=O)c1nc(-c2cccc3ccccc23)no1	-	-	.	.	-	.
CCN(CC)CCNC(=O)c1ccc(NC(=O)c2cc(-c3ccco3)nc3ccccc23)cc1	-	-	54.8	-	-	-	APJ ag conf=-
CC(C)CC1Nc2ncnc(N3CCN(c4ccccc4)CC3)c2N(Cc2ccccc2)C1=O (centres undefined)	-	-	-	-	-	-
COc1ccc2noc3c2c1C(=O)c1ccccc1-3	-	-	21.4	-	-	-	APJ ag conf=-
COc1cc2ccccc2cc1C(=O)Nc1ccc(N2CCN(C(=O)C(C)C)CC2)cc1	-	-	19.6	-	-	-	APJ ag conf=-
COc1cc2c3nnc(-c4ccc(F)cc4)c-3cn(Cc3ccccc3)c2cc1OC	-	-	24.2	-	-	-	APJ ag conf=-
CN(C)S(=O)(=O)c1ccc(-c2csc(N/N=C/c3ccco3)n2)cc1	-	-	24.0	-	-	-	APJ ag conf=44.3
O=C(COc1ccc(Cl)cc1)OCC(=O)N1CCOCC1	-	-	-	-	-	-
CC[n+]1c(/C=C/N(C)c2ccccc2)n(-c2ccccc2)c2ccc(-c3nc4ccccc4s3)cc21	-	-	26	-	-	-	APJ ag conf=-
O=c1nc2cccc3c2=c(/c1=C(\O)c1ccccc1)c1ccccc1c3=O	-	-	-	52.0	-	-
O=C(CC1C(=O)NCCN1Cc1c(F)cccc1Cl)NCCCN1CCCC1=O (centres undefined)	-	-	-	-	-	-
Cc1ccc(C2C(C#N)=C(N)Oc3nc(-c4ccccc4)[nH]c32)o1 (centres undefined)	-	-	30	-	-	-	APJ ag conf=-
COC(=O)[C@]1(Cc2ccccc2)N[C@H](CN(C)C(=O)Nc2ccccc2)[C@@H]2C(=O)N(Cc3ccccc3)C(=O)[C@@H]21	-	-	-	-	-	-
N/C(=N\OS(=O)(=O)c1ccc2ccccc2c1)c1cccnc1	-	-	-	-	-	-
O=C(c1cc2cc(Cl)ccc2[nH]1)N1CCCCC1	-	-	-	-	-	-

High-throughput results from PubChem.
